This is an account of results in ChEMBL document CHEMBL3585325, “Discovery of (1R,2S)-2-{[(2,4-Dimethylpyrimidin-5-yl)oxy]methyl}-2-(3-fluorophenyl)-N-(5-fluoropyridin-2-yl)cyclopropanecarboxamide (E2006): A Potent and Efficacious Oral Orexin Receptor Antagonist” (J Med Chem, 2015).

In brackets after ≈: the same amount, converted by molar mass.

One data set concerns the target T1, Orexin receptor type 2 (Homo sapiens, UniProt O43614).
T1 sequence (O43614 whole entry): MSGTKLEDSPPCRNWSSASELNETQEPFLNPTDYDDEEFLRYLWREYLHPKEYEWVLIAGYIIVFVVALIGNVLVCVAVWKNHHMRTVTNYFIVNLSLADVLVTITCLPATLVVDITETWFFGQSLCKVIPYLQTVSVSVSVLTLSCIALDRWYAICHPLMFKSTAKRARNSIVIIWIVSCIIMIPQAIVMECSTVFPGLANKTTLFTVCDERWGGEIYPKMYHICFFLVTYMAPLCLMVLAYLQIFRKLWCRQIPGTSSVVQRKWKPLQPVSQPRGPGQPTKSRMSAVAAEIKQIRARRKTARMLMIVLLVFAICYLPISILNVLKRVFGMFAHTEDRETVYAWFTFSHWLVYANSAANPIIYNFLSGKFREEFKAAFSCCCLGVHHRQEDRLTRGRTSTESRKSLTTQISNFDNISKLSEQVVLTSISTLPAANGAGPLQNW
Nature of the data set: Binding affinity to human OX2R by radioligand displacement binding assay. Background: In a radioligand displacement assay an active substance lowers the binding of a labelled ligand.

The target of data set [1] is T2, Orexin/Hypocretin receptor type 1 (Homo sapiens, UniProt O43613).
T2 sequence (O43613 whole entry): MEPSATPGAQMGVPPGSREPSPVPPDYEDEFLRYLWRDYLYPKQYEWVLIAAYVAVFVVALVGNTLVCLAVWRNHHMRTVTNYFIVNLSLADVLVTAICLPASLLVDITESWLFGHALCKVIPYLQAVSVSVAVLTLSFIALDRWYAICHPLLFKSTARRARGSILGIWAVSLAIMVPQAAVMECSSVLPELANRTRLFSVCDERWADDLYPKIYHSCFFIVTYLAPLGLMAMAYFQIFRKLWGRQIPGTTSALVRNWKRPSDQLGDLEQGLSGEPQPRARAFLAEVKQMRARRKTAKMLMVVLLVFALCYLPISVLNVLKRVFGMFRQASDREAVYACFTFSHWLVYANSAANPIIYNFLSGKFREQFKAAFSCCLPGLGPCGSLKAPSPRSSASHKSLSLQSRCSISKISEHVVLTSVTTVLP
Nature of the data set: Binding affinity to human OX1R by radioligand displacement binding assay. The method, boiled down:
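Ki values come from single experiments run in triplicate.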

The nature of data set [2]: Aqueous solubility of the compound in Dulbecco's phosphate buffered saline at pH 7.4 by DMSO solution precipitation method. It is filed as physicochemical. An outline of the steps:
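Solubility in Dulbecco's PBS at pH 7.4, measured at room temperature by precipitation from a DMSO solution.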

The target in a further data set is CYP3A (Homo sapiens, UniProt P08684+P20815+P24462+Q9HB55). Briefly: Time dependent inhibition of CYP3A in human liver microsomes assessed as enzyme activity using midazolam as substrate at 10 uM incubated for 30 mins prior to substrate addition for 10 mins by LC-MS/MS analysis. Also on record: scale not given: the % may be the effect or the level left. As to conditions: probe midazolam, read-out: Activity. It is filed as ADME. An outline of the steps:
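Test compound at 10 μM preincubated 30 min at 37 °C with human liver microsomes (0.2 mg/mL), with or without an NADPH-generating system. Mixture then diluted 10-fold into a marker-substrate cocktail plus NADPH system and incubated 10 min at 37 °C. Midazolam served as the CYP3A probe. Metabolites measured by LC−MS/MS. Result is the residual activity with NADPH relative to without, as % of control.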
A general note: Liver microsomes are vesicles of endoplasmic reticulum, rich in cytochrome P450 enzymes.

Data set [3] in a line: Activity at P-gp (unknown origin) assessed as corrected flux ratio. It is filed as ADME. As to conditions: human. The method, boiled down:
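Reported as corrected flux ratio, i.e. the MDR1 flux ratio divided by the PK1 flux ratio.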

Data set [4] addresses Voltage-gated inwardly rectifying potassium channel KCNH2 (Homo sapiens, UniProt Q12809). Nature of the data set: Inhibition of human ERG.
The next data set has as its system Mus musculus. Nature of the data set: Sleep promoting activity in C57BL/6NCrlCrlj mouse assessed as reduction in wakefulness time at 30 mg/kg, po administered immediately prior to beginning of dark cycle measured during first 3 hrs after drug administration by electroencephalogram/electromyogram analysis (reference value: 116.7 min). It is filed as functional. The method, boiled down: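 Male C57BL/6NCrlCrlj mice implanted with EEG/EMG electrodes were dosed orally in 10% Cremophor EL, 5% DMSO in saline just before lights-off (ZT12) and recorded from ZT12 to ZT20. Group sizes were n=6 dosed and n=7 vehicle. Stages were scored by software with blinded visual confirmation; cumulative first-3-h times are mean with SEM. Dunnett's test was run after one-way ANOVA.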

Voltage-gated inwardly rectifying potassium channel KCNH2, sequence (Q12809 whole entry): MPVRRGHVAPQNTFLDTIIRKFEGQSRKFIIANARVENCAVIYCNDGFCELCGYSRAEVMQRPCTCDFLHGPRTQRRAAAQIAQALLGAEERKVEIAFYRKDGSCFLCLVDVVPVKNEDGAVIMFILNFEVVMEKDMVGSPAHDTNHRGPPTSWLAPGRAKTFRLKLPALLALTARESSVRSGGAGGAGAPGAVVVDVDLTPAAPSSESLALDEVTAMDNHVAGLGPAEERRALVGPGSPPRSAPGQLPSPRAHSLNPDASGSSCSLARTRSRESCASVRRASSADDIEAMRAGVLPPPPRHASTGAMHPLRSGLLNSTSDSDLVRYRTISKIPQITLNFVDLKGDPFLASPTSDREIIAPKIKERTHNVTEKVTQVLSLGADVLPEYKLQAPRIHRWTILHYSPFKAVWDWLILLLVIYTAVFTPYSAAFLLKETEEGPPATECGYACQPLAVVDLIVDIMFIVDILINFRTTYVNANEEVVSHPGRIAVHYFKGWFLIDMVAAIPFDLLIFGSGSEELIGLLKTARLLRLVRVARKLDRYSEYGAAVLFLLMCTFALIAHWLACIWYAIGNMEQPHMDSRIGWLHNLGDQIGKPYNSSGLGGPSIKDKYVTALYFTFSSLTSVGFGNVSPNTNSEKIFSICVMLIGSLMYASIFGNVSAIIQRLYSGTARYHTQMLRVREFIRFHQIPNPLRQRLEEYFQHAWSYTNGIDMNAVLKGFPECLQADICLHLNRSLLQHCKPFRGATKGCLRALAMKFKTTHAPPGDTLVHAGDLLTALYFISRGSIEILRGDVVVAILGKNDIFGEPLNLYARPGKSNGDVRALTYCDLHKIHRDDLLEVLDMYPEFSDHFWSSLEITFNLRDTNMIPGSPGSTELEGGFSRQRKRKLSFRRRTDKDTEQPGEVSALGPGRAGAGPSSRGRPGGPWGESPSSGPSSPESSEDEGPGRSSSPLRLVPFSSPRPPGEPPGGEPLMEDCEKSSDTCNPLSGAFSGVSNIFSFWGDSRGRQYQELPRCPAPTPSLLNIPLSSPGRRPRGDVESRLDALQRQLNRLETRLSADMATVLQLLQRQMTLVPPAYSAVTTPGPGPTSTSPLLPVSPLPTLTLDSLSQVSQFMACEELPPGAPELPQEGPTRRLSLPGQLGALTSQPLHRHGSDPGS

In the case of `CCn1cc(OC[C@]2(c3ccccc3)C[C@@H]2C(=O)Nc2ccc(C#N)cn2)c(C)n1`, the Ki (on Orexin receptor type 2; in data set [1]) was more than 2 µM each time.
For `CCn1cc(OC[C@@]2(c3ccccc3)C[C@H]2C(=O)Nc2ccc(C#N)cn2)c(C)n1`, the results for the Ki (at Orexin receptor type 2; in data set [1]) were 0.008 µM and 0.171 µM, respectively. For the same compound, the kinetic solubility (usually solubility judged after dilution from a stock solution rather than from solid) in data set [2] came out at 64 µM (≈ 25.7 µg/mL). In addition, the activity at 10 min, 10 µM on CYP3A is 93%. Further, the Ratio in data set [3] is 0.9.
On the same counts, the results for `Cc1ncc(OC[C@@]2(c3ccccc3)C[C@H]2C(=O)Nc2ccc(C#N)cn2)c(C)n1` are 0.049 µM, 2.49 µM, 80 µM (≈ 32 µg/mL), 96% and 2.7.
On to `CCc1nc(C)ncc1OC[C@@]1(c2ccccc2)C[C@H]1C(=O)Nc1ccc(C#N)cn1`, for which the values for the Ki (at Orexin receptor type 2; in data set [1]) were 0.007 µM and 0.121 µM, respectively. This compound also yielded a solubility (kinetic) in data set [2] of 44 µM (≈ 18.2 µg/mL). The activity at 10 min, 10 µM at CYP3A turned out to be 91%. For the same compound, in data set [3], the Ratio came to 2.1.
On the same counts, the results for `Cc1cnc(OC[C@@]2(c3ccccc3)C[C@H]2C(=O)Nc2ccc(C#N)cn2)c(C)n1` are 0.021 µM, 0.073 µM, 47 µM (≈ 18.8 µg/mL), 97% and 1.3.
On the same counts, the results for `COCc1nc(C)ncc1OC[C@@]1(c2ccccc2)C[C@H]1C(=O)Nc1ccc(C#N)cn1` are 0.009 µM, 0.043 µM, 93 µM (≈ 39.9 µg/mL), 92% and 4.
Take `Cc1ncc(OC[C@@]2(c3ccccc3)C[C@H]2C(=O)Nc2ccccn2)c(C)n1`: the Ki – broadly, a measure of affinity in units of concentration, obtained from inhibition or displacement – on Orexin receptor type 2 worked out at 0.08 µM; in data set [1] it was 1.02 µM. For the same compound, the activity at 10 min, 10 µM at CYP3A turned out to be 99%. Also, the Ratio in data set [3] amounted to 1.9.
Turning to `Cc1ncc(OC[C@@]2(c3ccccc3)C[C@H]2C(=O)Nc2cccnc2)c(C)n1`, the Ki at Orexin receptor type 2 was determined as 0.05 µM; in data set [1], 0.391 µM. Besides, the activity at 10 min, 10 µM at CYP3A was 104%. Further, in data set [3], the Ratio is 4.4.
The corresponding values for `Cc1ncc(OC[C@@]2(c3ccccc3)C[C@H]2C(=O)Nc2ccncc2)c(C)n1` are 0.163 µM, 1.58 µM, 110% and 6.
In the case of `Cc1ncc(OC[C@@]2(c3ccccc3)C[C@H]2C(=O)Nc2ccc(F)cn2)c(C)n1`, the Ki on Orexin receptor type 2 was found to be 0.007 µM; in data set [1] it was 0.137 µM. Moreover, the kinetic solubility in data set [2] stood at 92 µM (≈ 36.1 µg/mL). The activity at 10 min, 10 µM on CYP3A is 87%. For the same compound, the Ratio in data set [3] is recorded as 1.7. For the same compound, the IC50 (in general, the point on the concentration scale where inhibition reaches its midpoint) in data set [4] is 7.7 µM. Besides, the Time in the data set on Mus musculus amounted to 72.3 min.
Regarding `Cc1ncc(OC[C@@]2(c3ccccc3)C[C@H]2C(=O)Nc2cccc(F)n2)c(C)n1`, the Ki on Orexin receptor type 2 amounted to 0.056 µM; in data set [1], 0.138 µM. Moreover, at CYP3A, the activity at 10 min, 10 µM turned out to be 94%. In addition, in data set [3], the Ratio is reported as 1.4.
As to `Cc1ncc(OC[C@@]2(c3ccccc3)C[C@H]2C(=O)Nc2ccc(Cl)cn2)c(C)n1`, the Ki on Orexin receptor type 2 worked out at 0.002 µM; in data set [1], 0.039 µM. Further, the activity at 10 min, 10 µM on CYP3A worked out at 88%. Also, in data set [3], the Ratio is given as 1.3. Moreover, the Time in the data set with Mus musculus is on record as 68.2 min.
Turning to `Cc1ccc(NC(=O)[C@@H]2C[C@@]2(COc2cnc(C)nc2C)c2ccccc2)nc1`, the Ki worked out at 0.034 µM on Orexin receptor type 2 and 0.124 µM in data set [1]. Further, the activity at 10 min, 10 µM on CYP3A amounted to 22%. In addition, the Ratio in data set [3] stood at 1.3.
On the same counts, the results for `Cc1ccnc(NC(=O)[C@@H]2C[C@@]2(COc2cnc(C)nc2C)c2ccccc2)c1` are 0.029 µM, 0.224 µM, 90% and 1.5.
As for `Cc1ncc(OC[C@@]2(c3ccccc3)C[C@H]2C(=O)Nc2cc(C)c(F)cn2)c(C)n1`, the Ki is 0.004 µM at Orexin receptor type 2 and 0.006 µM in data set [1]. This compound displayed a kinetic solubility in data set [2] of 51 µM (≈ 20.7 µg/mL). The activity at 10 min, 10 µM on CYP3A worked out at 89%. For the same compound, the Time in the data set with Mus musculus stood at 67.1 min.
Take `COc1cc(NC(=O)[C@@H]2C[C@@]2(COc2cnc(C)nc2C)c2ccccc2)ncc1F`: the inhibitory constant (Ki) at Orexin receptor type 2 came to 0.006 µM; in data set [1], 0.003 µM. For the same compound, the activity at 10 min, 10 µM on CYP3A amounted to 86%. Further, the Ratio in data set [3] was 1.6.
Take `Cc1ncc(OC[C@@]2(c3ccccc3F)C[C@H]2C(=O)Nc2ccc(F)cn2)c(C)n1`: the figures for the Ki (on Orexin receptor type 2; in data set [1]) were 0.017 µM and 0.081 µM, respectively. At CYP3A, the activity at 10 min, 10 µM is 77%. The Ratio in data set [3] is reported as 1.4. Inhibition in data set [4] was half-maximal at 5.9 µM (IC50).
The corresponding values for `Cc1ncc(OC[C@@]2(c3ccc(F)cc3)C[C@H]2C(=O)Nc2ccc(F)cn2)c(C)n1` are 0.008 µM, 0.039 µM, 85%, 1.3 and 2.2 µM.
Regarding `Cc1ncc(OC[C@@]2(c3cc(F)cc(F)c3)C[C@H]2C(=O)Nc2ccc(F)cn2)c(C)n1`, the Ki was determined as 0.003 µM at Orexin receptor type 2 and 0.007 µM in data set [1]. Further, the activity at 10 min, 10 µM on CYP3A was determined as 62%. In data set [3], the Ratio came out at 1.5. Besides, in data set [4], the half-maximal inhibitory concentration (IC50) worked out at 4.8 µM.
Take `Cc1ncc(OC[C@@]2(c3ccc(F)c(F)c3)C[C@H]2C(=O)Nc2ccc(F)cn2)c(C)n1`: the results for the Ki (on Orexin receptor type 2; in data set [1]) were 0.004 µM and 0.014 µM, respectively. In addition, the activity at 10 min, 10 µM on CYP3A was 75%.
As for `Cc1ncc(OC[C@@]2(c3cccc(F)c3)C[C@H]2C(=O)Nc2cc(C)c(F)cn2)c(C)n1`, the results for the Ki (at Orexin receptor type 2; in data set [1]) were 0.004 µM and 0.002 µM, respectively. Further, the solubility (kinetic) in data set [2] turned out to be 46 µM (≈ 19.5 µg/mL). The activity at 10 min, 10 µM at CYP3A was 83%. Moreover, the Ratio in data set [3] was determined as 1.4. The same compound came in with an IC50 in data set [4] of more than 10 µM.
For the compound `Cc1ccc(OCC2(c3ccccc3)CC2C(=O)Nc2ccc(C#N)cn2)c(C)n1` (racemic), the Ki on Orexin receptor type 2 is 0.222 µM; in data set [1], 0.938 µM. Besides, the kinetic solubility in data set [2] was 22 µM (≈ 8.77 µg/mL). Also, the activity at 10 min, 10 µM at CYP3A was determined as 34%.
With `Cc1cc(OCC2(c3ccccc3)CC2C(=O)Nc2ccc(C#N)cn2)cc(C)n1` (racemic), the Ki (at Orexin receptor type 2; in data set [1]) was more than 2 µM throughout. Moreover, the activity at 10 min, 10 µM on CYP3A was 94%.
Consider `Cc1nn(C)cc1OCC1(c2ccccc2)CC1C(=O)Nc1ccc(C#N)cn1` (racemic), for which the Ki on Orexin receptor type 2 is 0.204 µM; in data set [1], more than 2 µM. In data set [2], the solubility (kinetic) amounted to 85 µM (≈ 32.9 µg/mL). For the same compound, the activity at 10 min, 10 µM on CYP3A amounted to 85%.
For the compound `CCn1cc(OCC2(c3ccccc3)CC2C(=O)Nc2ccc(C#N)cn2)c(C)n1` (racemic), the Ki was 0.01 µM on Orexin receptor type 2 and 0.391 µM in data set [1]. Besides, in data set [2], the kinetic solubility amounted to 78 µM (≈ 31.3 µg/mL). The activity at 10 min, 10 µM at CYP3A worked out at 84%. Further, the Ratio in data set [3] stood at 1.5.
